Measurements published in ChEMBL document CHEMBL1133629, “Cholic acid derivatives as 1,2,4,5-tetraoxane carriers: structure and antimalarial and antiproliferative activity” (J Med Chem, 2000).
Values belong to the molecule of their own block, whether it stands above or below them.

Columns and labels:
HeLa = assay: Antiproliferative activity in HeLa cells of Human cervix carcinoma; format: functional, cell-based
In short: (§1)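 Cells were maintained as monolayers at 37 °C, 5% CO2, in RPMI-1640 with 10% heat-inactivated FBS, 25 mM Hepes, pH 7.2. They were seeded at 2000 cells/well in triplicate, and five concentrations were added 20 h later from 8 mM DMSO stocks; DMSO-only controls. MTT was added at 72 h for 4 h, then SDS/HCl, with OD570 read the next day. Blank-corrected survival vs control; IC50 = 50% survival inhibition.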

Plasmodium falciparum [1] = assay: Antimalarial activity against Plasmodium falciparum African D6; format: functional, organism-based
In short: (§2)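 P. falciparum clones in human erythrocytes at 0.2% parasitemia and 1% hematocrit, in RPMI-1640 without folate or PABA plus 10% heat-inactivated human plasma. Compounds were diluted 2-fold 11 times ([…] range). Incubation was at 37 °C under 5% CO2/5% O2/90% N2, with [3H]hypoxanthine added at 42 h and 24 h further (66 h total). Cells were freeze-lysed, harvested and scintillation-counted; IC50 by nonlinear logistic dose-response fit.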

[2] = Antiproliferative activity in Fem-X of Human melanoma; format: functional; in short: as §1
Plasmodium falciparum [3] = assay: Antimalarial activity in Plasmodium falciparum Indochina W2; format: functional, organism-based; in short: as §2
CCRF-CEM = assay: Antiproliferative activity as Growth inhibition in CCRF-CEM Leukemia cell line; format: functional; details: Homo sapiens
In short: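 NCI 60-cell-line screen: 48-h continuous drug exposure, growth measured by sulforhodamine B protein assay. GI50 is the interpolated concentration giving +50 percentage growth.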

[4] = Cytotoxic activity against phytohemagglutininin (PHA)-stimulated peripheral blood mononuclear cells (PBMC) inhibition; format: functional; details: Homo sapiens; read-out: Cytotoxicity IC50
In short: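 PBMC were isolated from heparinized blood of three healthy volunteers by density-gradient centrifugation and seeded at 100 000 cells/well in RPMI-based medium. Stimulated cultures received PHA at 5 µg/mL final; non-stimulated cultures received none. Compound dilutions were added 2 h later in triplicate, with medium-only controls. IC50 was determined for each donor.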

[5] = Selectivity, ratio of PHA-stimulated PBMC to PBMC; format: functional
[6] = Selectivity, ratio of PHA-stimulated PBMC to D6 clone; format: functional
Plasmodium falciparum [7] = assay: Antimalarial activity in Plasmodium falciparum FCR3; format: functional, organism-based
FM3A = assay: Antiproliferative activity in Mouse mammary tumor FM3A; format: functional, cell-based

Molecule: COC(=O)CCC(C)[C@H]1CC[C@H]2[C@@H]3[C@H](OC(C)=O)C[C@@H]4C[C@]5(CC[C@]4(C)[C@H]3C[C@H](OC(C)=O)[C@]12C)OO[C@]1(CC[C@@]2(C)[C@H](C[C@@H](OC(C)=O)[C@@H]3[C@@H]2C[C@H](OC(C)=O)[C@]2(C)[C@@H](C(C)CCC(=O)OC)CC[C@@H]32)C1)OO5 (some centres not stated)
IC50 (HeLa; Homo sapiens, HeLa): 20500 nM
IC50 (Plasmodium falciparum [1]): > 96 nM
IC50 [2]: 19500 nM
IC50 (Plasmodium falciparum [3]): > 96 nM

Molecule: CC(=O)O[C@H]1C[C@H]2[C@@H]([C@H](OC(C)=O)C[C@@H]3C[C@]4(CC[C@@]32C)OO[C@]2(CC[C@@]3(C)[C@H](C[C@@H](OC(C)=O)[C@@H]5[C@@H]3C[C@H](OC(C)=O)[C@]3(C)[C@@H](C(C)CCC(N)=O)CC[C@@H]53)C2)OO4)[C@@H]2CC[C@H](C(C)CCC(N)=O)[C@@]12C (some centres not stated)
IC50 (HeLa; Homo sapiens, HeLa): 6000 nM
IC50 (Plasmodium falciparum [1]): 129 nM
IC50 [2]: 6200 nM
IC50 (Plasmodium falciparum [3]): 59.4 nM

Molecule: COC(=O)CCC(C)[C@H]1CC[C@H]2[C@@H]3[C@H](OC(C)=O)C[C@@H]4C[C@]5(CC[C@]4(C)[C@H]3C[C@H](OC(C)=O)[C@]12C)OO[C@@]1(CC[C@@]2(C)[C@H](C[C@@H](OC(C)=O)[C@@H]3[C@@H]2C[C@H](OC(C)=O)[C@]2(C)[C@@H](C(C)CCC(=O)OC)CC[C@@H]32)C1)OO5 (some centres not stated)
GI50 (CCRF-CEM): 14800 nM
IC50 (HeLa; Homo sapiens, HeLa): > 29000 nM
IC50 (Plasmodium falciparum [1]): > 96 nM
IC50 [2]: > 29000 nM
IC50 (Plasmodium falciparum [3]): > 96 nM

Molecule: CC(=O)O[C@H]1C[C@H]2[C@@H]([C@H](OC(C)=O)C[C@@H]3C[C@]4(CC[C@@]32C)OO[C@@]2(CC[C@@]3(C)[C@H](C[C@@H](OC(C)=O)[C@@H]5[C@@H]3C[C@H](OC(C)=O)[C@]3(C)[C@@H](C(C)CCC(=O)O)CC[C@@H]53)C2)OO4)[C@@H]2CC[C@H](C(C)CCC(=O)O)[C@@]12C (some centres not stated)
GI50 (CCRF-CEM): 1.2 nM
IC50 (HeLa; Homo sapiens, HeLa): 5.2 nM
IC50 (Plasmodium falciparum [1]): > 99 nM
IC50 [2]: 4.2 nM
IC50 (Plasmodium falciparum [3]): > 99 nM

Molecule: CCCNC(=O)CCC(C)[C@H]1CC[C@H]2[C@@H]3[C@H](OC(C)=O)C[C@@H]4C[C@]5(CC[C@]4(C)[C@H]3C[C@H](OC(C)=O)[C@]12C)OO[C@@]1(CC[C@@]2(C)[C@H](C[C@@H](OC(C)=O)[C@@H]3[C@@H]2C[C@H](OC(C)=O)[C@]2(C)[C@@H](C(C)CCC(=O)NCCC)CC[C@@H]32)C1)OO5 (some centres not stated)
CC50 [4]: 96000 nM
Ratio [5]: >10700
IC50 (HeLa; Homo sapiens, HeLa): 33000 nM
Ratio [6]: 10333
IC50 (Plasmodium falciparum [1]): 9.29 nM
IC50 [2]: 23000 nM
IC50 (Plasmodium falciparum [3]): 60.4 nM

Molecule: CC(=O)O[C@H]1C[C@H]2[C@@H]([C@H](OC(C)=O)C[C@@H]3C[C@]4(CC[C@@]32C)OO[C@]2(CC[C@@]3(C)[C@H](C[C@@H](OC(C)=O)[C@@H]5[C@@H]3C[C@H](OC(C)=O)[C@]3(C)[C@@H](C(C)CCC(=O)O)CC[C@@H]53)C2)OO4)[C@@H]2CC[C@H](C(C)CCC(=O)O)[C@@]12C (some centres not stated)
IC50 (HeLa; Homo sapiens, HeLa): 9.2 nM
IC50 (Plasmodium falciparum [1]): > 99 nM
IC50 [2]: 7.6 nM
IC50 (Plasmodium falciparum [3]): > 99 nM

Molecule: CCCNC(=O)CCC(C)[C@H]1CC[C@H]2[C@@H]3[C@H](OC(C)=O)C[C@@H]4C[C@]5(CC[C@]4(C)[C@H]3C[C@H](OC(C)=O)[C@]12C)OO[C@]1(CC[C@@]2(C)[C@H](C[C@@H](OC(C)=O)[C@@H]3[C@@H]2C[C@H](OC(C)=O)[C@]2(C)[C@@H](C(C)CCC(=O)NCCC)CC[C@@H]32)C1)OO5 (some centres not stated)
CC50 [4]: 251000 nM
GI50 (CCRF-CEM): 100 nM
Ratio [5]: >15900
IC50 (HeLa; Homo sapiens, HeLa): 166 nM
Ratio [6]: 12500
IC50 (Plasmodium falciparum [1]): 20.1 nM
IC50 [2]: 94000 nM
IC50 (Plasmodium falciparum [3]): 30.1 nM

Molecule: CC(=O)O[C@H]1C[C@H]2[C@@H]([C@H](OC(C)=O)C[C@@H]3C[C@]4(CC[C@@]32C)OO[C@@]2(CC[C@@]3(C)[C@H](C[C@@H](OC(C)=O)[C@@H]5[C@@H]3C[C@H](OC(C)=O)[C@]3(C)[C@@H](C(C)CCC(N)=O)CC[C@@H]53)C2)OO4)[C@@H]2CC[C@H](C(C)CCC(N)=O)[C@@]12C (some centres not stated)
GI50 (CCRF-CEM): 970 nM
IC50 (HeLa; Homo sapiens, HeLa): 3700 nM
IC50 (Plasmodium falciparum [1]): 23.7 nM
IC50 [2]: 3100 nM
IC50 (Plasmodium falciparum [3]): 18.8 nM

Molecule: C[C@@H]1CC[C@H]2[C@@H](C)C(=O)O[C@@H]3O[C@@]4(C)CC[C@@H]1[C@]32OO4 [ARTEMISININ]
EC50 (Plasmodium falciparum [7]): 7.8 nM
IC50 (Plasmodium falciparum [1]): 8.6 nM
EC50 (FM3A): 10000 nM
IC50 (Plasmodium falciparum [3]): 7.3 nM

IC50 (HeLa; hela): 3.5 nM
Molecule: CISPLATIN
